Experimental data of several laboratories.
Lines come from different studies, so protocols differ.
RPS6KA6: Ribosomal protein S6 kinase alpha-6 (RPS6KA6, Homo sapiens, UniProt Q9UK32)
RPS6KA6 N-terminal kinase domain: Ribosomal protein S6 kinase alpha-6, N-terminal kinase domain (RPS6KA6, Homo sapiens, UniProt Q9UK32)
RPS6KA6 C-terminal kinase domain: Ribosomal protein S6 kinase alpha-6, C-terminal kinase domain (RPS6KA6, Homo sapiens, UniProt Q9UK32)

Compound	target	test	setting	endpoint	value
Cc1ccc(C(=O)Nc2ccc(CN3CCN(C)CC3)c(C(F)(F)F)c2)cc1C#Cc1cnc2cccnn12	RPS6KA6	enzyme activity, inhibitor	23.5 nM	remaining activity	93%
O=C(O)[C@H]1[C@H](Cn2nnc3ccccc3c2=O)CC[C@@H]1C(=O)c1ccc(OCCC2CCOCC2)cc1	RPS6KA6 N-terminal kinase domain	cell-free assay, competition with immobilised ligand	1 µM	remaining binding	86%
c1cnn2ncc(-c3ccnc(N4CCC45COC5)n3)c2c1	RPS6KA6 C-terminal kinase domain	binding, competition with immobilised ligand	1 µM	remaining binding	66%
CN1CCC2(CC1)NC(=O)c1c(c3ccc(Cl)c(Cl)c3n1C)C2C#N (racemic)	RPS6KA6	thermal stability, DSF	10 µM	ΔTm	0 °C
CN(C)c1ncnc(-c2ccc3nc(Nc4cc(CN5CCN(C(=O)CC(F)(F)F)CC5)ccn4)[nH]c3c2)c1Cl	RPS6KA6 C-terminal kinase domain	cell-free assay, competition with immobilised ligand	1 µM	remaining binding	81%
Nc1nc(Nc2ccc(S(N)(=O)=O)cc2)nn1C(=O)c1c(F)cccc1F	RPS6KA6	cell-free assay	0.5 µM	remaining signal	24.7%
CN1CC(Oc2cnc(C#N)cc2-c2ccn3nc(NC(=O)C4CC4)cc3c2)C1	RPS6KA6	enzyme activity, inhibitor	1 µM	inhibition	-4%
C[C@@H]1CCN(C(=O)CC#N)C[C@@H]1N(C)c1ncnc2[nH]ccc12	RPS6KA6	cell-free assay, inhibitor	0.5 µM	remaining signal	98.1%
O=C(N1CCS(=O)(=O)CC1)N1C[C@H](c2ccc(OC(F)(F)F)cc2)C[C@H](c2nc(C3CC3)no2)C1	RPS6KA6 C-terminal kinase domain	cell-free assay, competition with immobilised ligand	1 µM	remaining binding	100%
N[C@@H]1CCN(c2nccc(-c3cnn4ncccc34)n2)C1	RPS6KA6 C-terminal kinase domain	binding, competition with immobilised ligand	1 µM	remaining binding	100%
COc1ccc2cc(OCC3(C(=O)O)CN(C(=O)c4ccc(F)cc4)C3)ccc2c1	RPS6KA6 N-terminal kinase domain	cell-free assay, competition with immobilised ligand	1 µM	remaining binding	77%
CNC(=O)c1cc(Oc2ccc(NC(=O)Nc3ccc(Cl)c(C(F)(F)F)c3)cc2)ccn1	RPS6KA6	enzyme activity, inhibitor	10 µM	inhibition	-16%
O=C1Nc2ccc(Cl)cc2C1=Cc1cc(Cl)c(O)c(Cl)c1	RPS6KA6	cell-free assay	0.5 µM	remaining signal	78.5%
N#CC1c2c([nH]c3c(Cl)c(Cl)ccc23)C(=O)NC12CCCCC2 (racemic)	RPS6KA6	thermal stability, DSF	10 µM	ΔTm	1.6 °C
Nc1ncnc2occ(-c3ccc(NC(=O)Nc4cc(C(F)(F)F)ccc4F)cc3)c12	RPS6KA6 C-terminal kinase domain	cell-free assay, inhibitor	20 µM	remaining signal	18%
COc1cc(Cl)c(C(=O)N[C@@H](CN[C@H]2CC[C@@H](N)CC2)Cc2ccc(C#N)cc2)cc1-c1ccc(CN[C@H](C)c2ccc(C)cc2)o1	RPS6KA6	enzyme activity, inhibitor	1 µM	remaining activity	97%
Cn1c2c(Cl)c(Cl)ccc2c2cc(N)[nH]c(=O)c21	RPS6KA6	thermal stability, DSF	10 µM	ΔTm	3.3 °C

Compound	target	test	setting	endpoint	value
CN(CCCC(F)(F)F)c1nccc(-c2cnn3ncccc23)n1	RPS6KA6 C-terminal kinase domain	binding, competition with immobilised ligand	1 µM	remaining binding	100%
CCC(=N\O)/C(C)=C/c1ccc(F)cc1	RPS6KA6 C-terminal kinase domain	cell-free assay, competition with immobilised ligand	1 µM	remaining binding	94%
Cn1c2c(Cl)c(Cl)ccc2c2cn[nH]c(=O)c21	RPS6KA6	thermal stability, DSF	10 µM	ΔTm	2 °C
CS(=O)(=O)CCNCc1ccc(-c2ccc3ncnc(Nc4ccc(OCc5cccc(F)c5)c(Cl)c4)c3c2)o1	RPS6KA6	cell-free assay	0.5 µM	remaining signal	108%
CC(C)(C)c1nc(-c2cccc(NS(=O)(=O)c3c(F)cccc3F)c2F)c(-c2ccnc(N)n2)s1	RPS6KA6	enzyme activity, inhibitor, radiometric	1 µM	remaining activity	98%
C[C@@H]1CCN(c2nccc(-c3cnn4ncccc34)n2)C1	RPS6KA6 N-terminal kinase domain	binding, competition with immobilised ligand	1 µM	remaining binding	71%
CCCS(=O)(=O)Nc1ccc(F)c(C(=O)c2c[nH]c3ncc(-c4ccc(Cl)cc4)cc23)c1F	RPS6KA6	enzyme activity, inhibitor	1 µM	inhibition	< 10%
Cc1cnc(NC2CCOCC2)nc1-n1cnc(C(=O)NC(CN)c2cc(F)cc(Cl)c2)c1 (stereo not shown)	RPS6KA6	enzyme activity, inhibitor, radiometric	1 µM	remaining activity	17%
O=C(Nc1cnn(-c2csc(C(=O)NC3COC3)c2)c1)Nc1ccccc1Cl	RPS6KA6	enzyme activity, inhibitor	5 µM	remaining activity	107%
Cn1cc(Cl)c2c(Oc3c(F)cc(Nc4cc(Cl)nc(N)n4)cc3F)ccnc21	RPS6KA6 C-terminal kinase domain	cell-free assay, competition with immobilised ligand	0.1 µM	remaining binding	100%
CC1(C)NC(=O)c2[nH]c3c(Cl)c(Cl)ccc3c2C1C#N (stereo not shown)	RPS6KA6	thermal stability, DSF	10 µM	ΔTm	2.2 °C
CC(C)(O)[C@H]1CC[C@H](Nc2ccc3ncc(-c4cccc(C(F)(F)F)c4)n3n2)CC1	RPS6KA6	enzyme activity, inhibitor	1 µM	remaining activity	91.7%
CC/C(=N\NC(=O)C(C)Nc1ccccc1)c1ccc(O)c(C)c1O (stereo not shown)	RPS6KA6	enzyme activity, inhibitor	0.1 µM	inhibition	28.6%
C[C@H](NC(=O)c1cnc2n1[C@](C)(Cc1ccc(C#N)cc1)C(=O)N2c1cc(Cl)c(F)c(Cl)c1)C(=O)NC1(c2ccccn2)CC1	RPS6KA6 N-terminal kinase domain	cell-free assay, competition with immobilised ligand	1 µM	remaining binding	91%
Oc1ccc(-c2nc(-c3ccncc3)c(-c3ccc(F)cc3)[nH]2)cc1	RPS6KA6	cell-free assay	0.5 µM	remaining signal	110%
COc1ccc2c(c1)O[C@H](c1ccc(OC)c(OC)c1)C[C@@H]2NC(=O)C1(c2ccc3c(c2)OC(F)(F)O3)CC1	RPS6KA6 C-terminal kinase domain	cell-free assay, competition with immobilised ligand	1 µM	remaining binding	91%
COc1cc2ncnc(Nc3ccc(Oc4ccccc4)c(C)c3C)c2cc1OC	RPS6KA6	enzyme activity, inhibitor	1 µM	inhibition	19%
